Here are results for four compounds from article PMC6980747 (Cell chemical biology, 2019).

For assay [1], the system named is ZR-75-1, T47D, LNCaP, and MCF-7 cells. Briefly: Growth rate inhibition. Type of assay: cell-based. The note with it: 72-hour treatment, Figures 3A-D.
In assay [2] the test system is pPRAS40, pGSK3β, pS6 in T47D cells. Briefly: Immunoblot of downstream AKT signaling in T47D cells. The note with it: 24 hours. Type of assay: cell-based. On the technique in general: In western blotting, separated proteins are transferred to a membrane and probed.
In assay [3] the test system is pPRAS40 in T47D and MDA-MB-468 cells. Briefly: Time course and washout immunoblots of pPRAS40. Particulars: for pPRAS40 levels over time: 250 nM, T47D and MDA-MB-468, continuous treatment; for pPRAS40 levels after washout: 12 hours treatment with 250 nM, then washout. Format: cell-based.
A further assay deals with ZR-75-1 cells. Briefly: Growth rate inhibition. The note with it: ZR-75-1, 72-hour treatment. Format: cell-based.
Assay [4] deals with AKT1, AKT2, AKT3 in MDA-MB-468 cells. The assay can be described thus: Immunoblot of AKT isoform degradation in MDA-MB-468 cells. Format: cell-based.
The test system of a further assay is MOLT4 cells proteome. The assay can be described thus: TMT quantitative mass spectrometry proteomics in MOLT4 cells. Format: cell-based, human. The note with it: MOLT4, 250 nM, 4 hours, vs DMSO.
Assay [5] relates to MDA-MB-468 and HCC1937 cells. The assay can be described thus: Growth rate inhibition. Type of assay: cell-based. Particulars: MDA-MB-468 and HCC1937, 72-hour treatment.
The next assay has as its target AKT1 (Homo sapiens, UniProt P31749). Briefly: Z'-LYTE FRET-based kinase inhibition assay, AKT1. Format: biochemical.
A further assay has as its target AKT2 (Homo sapiens, UniProt P31751). Briefly: Z'-LYTE FRET-based kinase inhibition assay, AKT2. Type of assay: biochemical.
Another assay deals with RET (V804M) (Homo sapiens, UniProt P07949, V804M). The assay can be described thus: LanthaScreen assay, RET. Type of assay: biochemical. A general note: In TR-FRET formats the signal depends on donor and acceptor labels being close together.
Assay [6] has as its system AKT in T47D and MDA-MB-468 cells. The assay can be described thus: Time course and washout immunoblots of AKT levels. Format: cell-based.
The target of assay [7] is T1, S6K1 (Homo sapiens, UniProt P23443). Briefly: Immunoblot of S6K1 degradation. Type of assay: cell-based.
The next assay addresses AKT3 (Homo sapiens, UniProt Q9Y243). The assay can be described thus: Z'-LYTE FRET-based kinase inhibition assay, AKT3. Format: biochemical.
The subject of assay [8] is AKT isoforms in T47D cells. Briefly: Immunoblot of AKT degradation in T47D cells. Type of assay: cell-based. Particulars: 24-hour treatment, 250 nM.
The test system of assay [9] is Ikaros (IKZF1) and Aiolos (IKZF3). Briefly: Immunoblot of Ikaros and Aiolos degradation. Format: cell-based. The note with it: 24 hours of drug treatment. A digest of the protocol:
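Cells were seeded at 250,000/mL (T47D at 200,000/mL) in RPMI or DMEM with 10% serum, left overnight, then given test compound. They were lysed 15 min in RIPA (pH 7.5) with 0.1% SDS, phosphatase and protease inhibitors, cleared at 14,000 rpm for 10 min at 4°C, and protein-normalized. Lysates went through SDS-PAGE and nitrocellulose transfer, milk block, primary antibodies at 4°C overnight, and fluorescent secondaries 1 h RT. Imaging was on a LI-COR Odyssey.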

Another assay deals with PKG1 (Homo sapiens, UniProt Q13976). The assay can be described thus: Z'-LYTE kinase assay, PKG1. Type of assay: biochemical.
The target of assay [10] is T1, S6K1. Briefly: Z'-LYTE kinase assay, S6K1. Format: biochemical.

T1 sequence (P23443 whole entry): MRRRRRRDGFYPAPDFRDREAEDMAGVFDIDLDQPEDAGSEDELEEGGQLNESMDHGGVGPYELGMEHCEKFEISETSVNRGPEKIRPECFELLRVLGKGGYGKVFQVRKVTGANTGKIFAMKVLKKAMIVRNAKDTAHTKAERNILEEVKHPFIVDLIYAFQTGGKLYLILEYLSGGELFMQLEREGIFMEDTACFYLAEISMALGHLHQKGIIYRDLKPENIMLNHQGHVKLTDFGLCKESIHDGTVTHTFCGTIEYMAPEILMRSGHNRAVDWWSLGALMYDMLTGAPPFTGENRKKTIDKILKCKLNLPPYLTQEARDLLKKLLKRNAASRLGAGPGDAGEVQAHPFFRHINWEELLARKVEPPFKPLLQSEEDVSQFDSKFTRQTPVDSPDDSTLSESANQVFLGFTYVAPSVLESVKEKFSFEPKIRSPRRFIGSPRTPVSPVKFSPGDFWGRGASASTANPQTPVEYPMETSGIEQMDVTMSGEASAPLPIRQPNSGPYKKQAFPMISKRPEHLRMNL
Chain of PKG1 (Q13976 whole entry): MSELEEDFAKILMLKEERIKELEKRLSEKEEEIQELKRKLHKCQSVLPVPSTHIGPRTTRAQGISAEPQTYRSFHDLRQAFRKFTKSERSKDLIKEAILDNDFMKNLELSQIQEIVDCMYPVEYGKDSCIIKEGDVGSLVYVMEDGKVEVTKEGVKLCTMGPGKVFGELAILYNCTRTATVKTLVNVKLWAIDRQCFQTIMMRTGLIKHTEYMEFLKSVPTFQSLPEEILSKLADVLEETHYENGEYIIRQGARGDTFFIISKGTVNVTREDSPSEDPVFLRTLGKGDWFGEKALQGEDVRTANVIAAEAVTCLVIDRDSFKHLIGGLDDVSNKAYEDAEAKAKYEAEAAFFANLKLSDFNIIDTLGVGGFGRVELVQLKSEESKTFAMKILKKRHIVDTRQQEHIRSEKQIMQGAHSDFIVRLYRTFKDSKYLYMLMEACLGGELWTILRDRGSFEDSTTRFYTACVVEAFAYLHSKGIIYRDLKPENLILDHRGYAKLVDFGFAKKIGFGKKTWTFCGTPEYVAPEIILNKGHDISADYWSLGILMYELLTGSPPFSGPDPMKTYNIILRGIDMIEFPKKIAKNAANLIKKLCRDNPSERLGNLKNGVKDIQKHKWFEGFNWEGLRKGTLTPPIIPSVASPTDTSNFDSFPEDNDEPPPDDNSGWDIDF
Chain of AKT3 (Q9Y243 whole entry, canonical isoform): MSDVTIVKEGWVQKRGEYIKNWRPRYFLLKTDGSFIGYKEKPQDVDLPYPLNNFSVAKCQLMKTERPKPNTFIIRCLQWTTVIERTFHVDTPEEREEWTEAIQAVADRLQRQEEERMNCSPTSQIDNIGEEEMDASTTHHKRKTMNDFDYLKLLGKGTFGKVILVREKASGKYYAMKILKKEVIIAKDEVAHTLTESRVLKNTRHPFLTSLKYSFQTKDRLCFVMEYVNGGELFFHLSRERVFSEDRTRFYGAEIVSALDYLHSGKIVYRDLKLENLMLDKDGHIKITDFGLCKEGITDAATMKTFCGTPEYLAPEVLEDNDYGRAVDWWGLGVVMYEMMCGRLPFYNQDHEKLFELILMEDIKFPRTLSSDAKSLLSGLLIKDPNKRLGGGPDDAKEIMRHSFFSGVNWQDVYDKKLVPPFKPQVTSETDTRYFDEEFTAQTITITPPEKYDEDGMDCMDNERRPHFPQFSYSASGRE
Chain of AKT1 (P31749 whole entry): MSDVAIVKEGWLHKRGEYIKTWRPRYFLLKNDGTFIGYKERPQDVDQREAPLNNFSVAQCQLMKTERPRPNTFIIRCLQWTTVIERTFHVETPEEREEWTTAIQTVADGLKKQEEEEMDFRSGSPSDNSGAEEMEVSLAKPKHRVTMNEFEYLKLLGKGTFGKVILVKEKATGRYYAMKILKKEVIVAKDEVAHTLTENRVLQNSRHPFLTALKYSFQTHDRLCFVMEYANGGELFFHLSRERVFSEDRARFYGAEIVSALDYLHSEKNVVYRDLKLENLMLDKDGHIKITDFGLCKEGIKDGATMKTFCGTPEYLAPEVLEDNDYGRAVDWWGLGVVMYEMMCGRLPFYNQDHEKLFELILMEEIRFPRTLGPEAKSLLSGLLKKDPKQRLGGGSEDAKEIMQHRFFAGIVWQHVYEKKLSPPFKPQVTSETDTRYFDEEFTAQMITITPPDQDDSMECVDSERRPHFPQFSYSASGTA
Chain of RET (V804M) (P07949 29-1114 V804M): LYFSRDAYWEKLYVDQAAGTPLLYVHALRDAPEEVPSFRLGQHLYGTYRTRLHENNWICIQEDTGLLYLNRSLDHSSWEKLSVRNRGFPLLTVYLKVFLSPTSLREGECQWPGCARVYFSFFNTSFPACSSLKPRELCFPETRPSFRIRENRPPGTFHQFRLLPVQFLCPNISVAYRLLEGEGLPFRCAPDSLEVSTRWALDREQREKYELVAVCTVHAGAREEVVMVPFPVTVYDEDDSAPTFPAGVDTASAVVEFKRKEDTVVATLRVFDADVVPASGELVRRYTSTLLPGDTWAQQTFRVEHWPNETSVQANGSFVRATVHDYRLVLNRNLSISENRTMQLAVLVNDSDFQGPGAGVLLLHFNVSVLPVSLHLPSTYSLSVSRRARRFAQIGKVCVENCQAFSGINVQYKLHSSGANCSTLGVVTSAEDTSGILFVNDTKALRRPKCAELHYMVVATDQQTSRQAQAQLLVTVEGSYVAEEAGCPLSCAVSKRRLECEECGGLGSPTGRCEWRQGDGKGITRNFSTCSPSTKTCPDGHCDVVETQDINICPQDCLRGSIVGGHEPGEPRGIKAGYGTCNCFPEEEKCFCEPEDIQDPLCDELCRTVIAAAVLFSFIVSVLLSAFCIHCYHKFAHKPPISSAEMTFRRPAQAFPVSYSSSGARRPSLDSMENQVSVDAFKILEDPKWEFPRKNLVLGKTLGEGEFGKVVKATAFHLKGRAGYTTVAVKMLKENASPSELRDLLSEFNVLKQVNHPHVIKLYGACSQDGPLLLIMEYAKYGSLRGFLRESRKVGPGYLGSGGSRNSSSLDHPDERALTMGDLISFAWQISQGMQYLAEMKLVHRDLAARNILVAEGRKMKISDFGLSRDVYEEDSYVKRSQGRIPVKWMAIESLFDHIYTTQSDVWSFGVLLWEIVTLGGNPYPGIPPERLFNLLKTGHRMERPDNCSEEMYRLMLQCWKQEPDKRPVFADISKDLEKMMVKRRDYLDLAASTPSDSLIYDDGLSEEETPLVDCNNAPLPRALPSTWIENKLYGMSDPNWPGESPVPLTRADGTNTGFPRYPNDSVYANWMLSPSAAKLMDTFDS
Chain of AKT2 (P31751 whole entry): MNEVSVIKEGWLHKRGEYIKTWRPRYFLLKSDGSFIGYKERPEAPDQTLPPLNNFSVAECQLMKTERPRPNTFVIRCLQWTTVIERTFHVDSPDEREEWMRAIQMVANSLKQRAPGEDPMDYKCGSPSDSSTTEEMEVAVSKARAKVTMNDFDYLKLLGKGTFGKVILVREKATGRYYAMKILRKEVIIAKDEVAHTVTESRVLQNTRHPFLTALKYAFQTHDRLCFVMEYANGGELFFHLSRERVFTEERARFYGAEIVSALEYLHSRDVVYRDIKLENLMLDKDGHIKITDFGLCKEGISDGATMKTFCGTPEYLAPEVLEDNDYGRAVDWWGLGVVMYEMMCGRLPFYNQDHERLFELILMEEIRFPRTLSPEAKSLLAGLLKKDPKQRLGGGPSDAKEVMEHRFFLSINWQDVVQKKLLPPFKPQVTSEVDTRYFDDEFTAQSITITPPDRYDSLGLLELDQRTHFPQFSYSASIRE

For the compound `Nc1cccc2c1CN(C1CCC(=O)NC1=O)C2=O` (centres unmarked) [lenalidomide], the “anti-proliferative effects” value in assay [1] was “did not have strong anti-proliferative effects”.

In the case of `CC(C)NC[C@@H](C(=O)N1CCN(c2ncnc3c2[C@H](C)C[C@H]3O)CC1)c1ccc(Cl)cc1` [GDC-0068, ipatasertib, reference compound], in assay [2] (comparable to 250 nM INY-03-041), the “dose required to observe comparable effects on pPRAS40, pGSK3β, and pS6” value is “up to 1 μM”. For the same compound, in assay [3], the “pPRAS40 levels over time” value is “less pronounced inhibition of pPRAS40” and the “pPRAS40 levels after washout” value was “rebound of pPRAS40”. Further, the GR50 in the assay on ZR-75-1 cells amounted to 229 nM.

As for `C[C@@H]1C[C@@H](O)c2ncnc(N3CCN(C(=O)[C@H](CNCCCCCCCCCCc4cccc5c4CN(C4CCC(=O)N(C)C4=O)C5=O)c4ccc(Cl)cc4)CC3)c21` (stereo partly drawn) [INY-03-112, 3-(4-(10-(((S)-2-(4-chlorophenyl)-3-(4-((5R,7R)-7-hydroxy-5-methyl-6,7-dihydro-5H-cyclopenta[d]pyrimidin-4-yl)piperazin-1-yl)-3-oxopropyl)amino)decyl)-1-oxoisoindolin-2-yl)-1-methylpiperidine-2,6-dione], the “AKT isoform degradation” value in assay [4] (MDA-MB-468, immunoblot) was “did not induce potent degradation of any AKT isoform”. In the assay with ZR-75-1 cells, this compound registered a GR50 of 413 nM.

For orientation: IC50 means the midpoint of a concentration-inhibition curve. A higher IC50 goes with weaker potency in that assay. On to `C[C@@H]1C[C@@H](O)c2ncnc(N3CCN(C(=O)[C@H](CNCCCCCCCCCCc4cccc5c4CN(C4CCC(=O)NC4=O)C5=O)c4ccc(Cl)cc4)CC3)c21` (stereo partly drawn) [INY-03-041, 3-(4-(10-(((S)-2-(4-chlorophenyl)-3-(4-((5R,7R)-7-hydroxy-5-methyl-6,7-dihydro-5H-cyclopenta[d]pyrimidin-4-yl)piperazin-1-yl)-3-oxopropyl)amino)decyl)-1-oxoisoindolin-2-yl)piperidine-2,6-dione], for which, in the assay with MOLT4 cells proteome, the “S6K1 and PKG1 abundance (proteomics)” value is listed as “no downregulation of either kinases was observed”. The “change in protein abundance (proteomics)” value in the assay with MOLT4 cells proteome is recorded as “significant downregulation of all three AKT isoforms, as well as RNF166”. In addition, the “GR50 comparison” value in assay [5] is “no apparent differences in GR50 values between INY-03-041 and INY-03-112”. Also, the “concentration that significantly reduced pPRAS40, pGSK3β, and pS6 levels” value in [2] was determined as 250 nM. In addition, the “time to partial degradation of all AKT isoforms” value in assay [4] (MDA-MB-468, 250 nM) is at most 4 h. The “concentration at which diminished AKT degradation (hook effect) was observed” value in assay [4] (MDA-MB-468, 12-hour treatment) is at least 500 nM. Moreover, the IC50 at AKT1 is 2 nM; on AKT2 it was 6.8 nM; at RET (V804M), above 10000 nM; at AKT3 it was 3.5 nM; at PKG1, 33.2 nM; at S6K1 [10] it was 37.3 nM. In [6] (250 nM, T47D and MDA-MB-468), the “duration of sustained destabilization of all three AKT isoforms” value is “at least 96 hours”. The “AKT levels after compound washout” value in assay [6] (12 hours treatment with 250 nM, then washout) was “no detectable rebound of AKT levels for up to 96 hours”. The “S6K1 degradation (immunoblot)” value on S6K1 [7] is on record as “did not induce S6K1 degradation”. In assay [3], the “pPRAS40 levels over time” value is reported as “significantly reduced for up to 96 hours”. Also, the “pPRAS40 levels after washout” value in [3] is listed as “potently suppressed levels of pPRAS40 for up to 96 hours after washout”. The “AKT isoform levels after treatment” value in [8] was “no detectable levels of all three AKT isoforms”. Besides, in assay [9], the “IKZF1 and IKZF3 degradation (immunoblot)” value was “weak IKZF1 and IKZF3 degradation”. In assay [9], the “concentration at which IKZF1 and IKZF3 degradation was seen” value is reported as at least 500 nM. Further, the GR50 in the assay on ZR-75-1 cells was 16 nM. Also, the “fold increased potency compared to GDC-0068 (GR50)” value with ZR-75-1 cells was 14 fold.
